GRK2 aptamer HTS: blocks RNA aptamer binding to human GRK2 | AID 488847 | bead flow cytometry, FAM-aptamer displacement from GRK2 | actives 0.59% (n = 330,000) | P25098 | inhibition of aptamer binding, % at 10 µM;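 active = inhibition of aptamer binding above 40%, roughly 3 SD of noise, on plates passing a quality check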;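 also: median bead fluorescence of bound FAM aptamer so fluorescent compounds give negative values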
Scp-1 inhibitor: Scp-1 (human) phosphatase inhibition. Q9GZU7. Recombinant Scp1, phosphopeptide, malachite green phosphate absorbance. inhibition, % at 20 µM. actives 0.88% (n = 340,000). AID 493091;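 active = inhibition above about 50% at 20 µM, limit read from the data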;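 also: plate controls were DMSO wells with enzyme for no effect and wells lacking enzyme for full effect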
Target sequence (Q9GZU7 76-261 limits assumed): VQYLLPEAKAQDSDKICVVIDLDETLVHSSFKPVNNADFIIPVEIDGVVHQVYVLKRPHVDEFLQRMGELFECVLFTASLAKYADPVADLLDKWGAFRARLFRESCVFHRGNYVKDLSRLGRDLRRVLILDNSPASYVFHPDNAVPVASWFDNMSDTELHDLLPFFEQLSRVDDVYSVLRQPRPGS
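Test system: SCP-1 catalytic domain; Buffer or medium: Acidic Tris acetate buffer with magnesium and detergent; Also added: Phosphorylated 17-residue peptide substrate; Compound: single 20 µM dose, 1% DMSO; Schedule: enzyme reaction 45 min at room temperature, colour 5 min, stabilisation 30 min; Signal: Phosphate-binding colour reagent, absorbance read at 630 nm.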
STEP block: STEP (human) phosphatase inhibition | inhibition, % at 20 µM | AID 588621 | recombinant STEP, OMFP fluorogenic substrate, fluorescence | actives 0.25% (n = 360,000) | P54829;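 active = inhibition at 20 µM, scaled per plate between control wells, above about 37%, limit read from the data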;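 also: 0% = DMSO with enzyme and substrate and 100% = substrate only without enzyme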
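Also added – OMFP at 25 µM · Test system – STEP tyrosine phosphatase · Technique – FITC-channel fluorescence of OMFP product · Schedule – 20 min at room temperature, dark · Evaluation – control-normalized % inhibition with plate pattern correction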
DNMT1 inh: DNMT1 (human) enzyme inhibition; DNMT1 molecular beacon, Hinp1I cleavage, fluorescence; inhibition (reported as % activation of signal), % at 10 µM; actives 0.83% (n = 360,000); AID 588458; in the data active = inhibition above about 50%
LMPTP inh: LMPTP (human) inhibition; P24666; recombinant LMPTP-A, OMFP fluorogenic substrate, fluorescence intensity; actives 0.22% (n = 360,000); inhibition, % at 20 µM;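 active = compounds that cut the enzyme signal by at least half of the control window in the single-dose screen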;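 also: plate controls were DMSO wells with enzyme plus substrate for no effect and substrate without enzyme for full effect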
Target sequence (P24666 whole entry, looked up): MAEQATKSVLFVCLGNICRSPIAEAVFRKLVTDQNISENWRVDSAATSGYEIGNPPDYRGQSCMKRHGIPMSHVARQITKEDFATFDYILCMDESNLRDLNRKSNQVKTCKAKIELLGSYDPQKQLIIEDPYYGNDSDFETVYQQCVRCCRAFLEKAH
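Test system: LMPTP-A, protein tyrosine phosphatase of low molecular weight; Input: 0.625 nM enzyme; Incubation: 50 min dark incubation at room temperature; Signal: endpoint fluorescence intensity from OMFP dephosphorylation; Read-out basis: % inhibition versus control wells.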
SUMO1 PPI mod: alters human SUMO1 binding to SIM partners. inhibition, % at 20 µM. P63165. SUMO1 binding to a labelled peptide, TR-FRET, 1 h. actives 0.33% (n = 360,000). AID 602429; in the data active = inhibition above about 37%
Target sequence (P63165 whole entry, looked up): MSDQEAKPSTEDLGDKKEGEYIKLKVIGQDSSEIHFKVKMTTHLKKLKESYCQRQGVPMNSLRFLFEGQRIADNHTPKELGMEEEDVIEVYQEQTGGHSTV
GRK2 inh confirm: confirmation of human GRK2 inhibitors displacing RNA aptamer. shares compounds with GRK2 aptamer HTS. bead-bound GRK2, FAM-aptamer displacement, flow cytometry. aptamer displacement, % at 10 µM. actives 4% (n = 2,000);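 active = aptamer displacement above 40%, near three times the noise of non-fluorescent compounds, on plates passing quality checks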;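 also: negative values mostly reflect intrinsic compound fluorescence rather than true enhancement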
FAM quench CP1: quenches fluorescent RNA aptamer, GRK2 hit artifact. Carboxyfluorescein RNA aptamer on beads, flow cytometry quenching; stronger effect = lower value. fluorescence response (% of DMSO), % at 10 µM. AID 504580. 2,000 tested, under 10 active. shares compounds with GRK2 aptamer HTS;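 active = compounds that quench the bead-bound fluorescent RNA probe, cutting fluorescence to under half of the solvent control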;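 also: counterscreen run without GRK2 so only probe quenching by compound is measured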
GRK2 confirm 2: confirmation of human GRK2 inhibitors binding RNA aptamer site. shares compounds with GRK2 aptamer HTS. bead-bound GRK2, FAM-aptamer displacement, flow cytometry. inhibition of aptamer binding, % at 10 µM. 360 tested, under 10 active;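 active = inhibition of aptamer binding above 40%, about triple the noise seen with nonglowing compounds, on plates passing quality control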;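 also: negative values mostly come from compounds that fluoresce themselves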
FAM quench SP: quenches fluorescent RNA aptamer, GRK2 hit artifact. 360 tested, under 10 active. shares compounds with GRK2 aptamer HTS. carboxyfluorescein RNA aptamer beads, flow cytometry quenching; stronger effect = lower value. fluorescence response vs DMSO, % at 10 µM;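 active = response vs DMSO under 50%, meaning signal dropped by over half, treated as fluorescence quencher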;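 also: labelled aptamer on streptavidin beads without GRK2 as a quench counter-screen; 100% = bead fluorescence of DMSO wells and lower means quenching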
Active calls of the source: *. This is a sample that favours compounds with a hit; in the whole collection about 2.2% have one here.

`Cc1ccccc1NC(=O)CN1C(=O)S/C(=C\c2ccc(-c3cccc(C(=O)O)c3C)o2)C1=O` gave GRK2 aptamer HTS 7.0, Scp-1 inhibitor 26.6, STEP block 17.7, DNMT1 inh 9.9, LMPTP inh 9.9 and SUMO1 PPI mod -1.2.
`COc1ccc(Cl)cc1NC(=O)CSc1sc2c(O)cc(=O)[nH]c2c1C#N` gave GRK2 aptamer HTS 2.0, Scp-1 inhibitor 40.6, STEP block 11.4, DNMT1 inh 11.6, LMPTP inh 21.7 and SUMO1 PPI mod 0.6.
CC(C)c1ccc(N2C(=O)CC(NNC(=O)c3cccnc3)C2=O)cc1 (stereo unspecified) was read as GRK2 aptamer HTS 98.0*, Scp-1 inhibitor -8.9, STEP block -2.5, DNMT1 inh -1.1, LMPTP inh -1.2, SUMO1 PPI mod -0.7, GRK2 inh confirm 2.1 and FAM quench CP1 98.3.
Screening Cc1c(O)ccc2c(CN3CCN(Cc4ccccc4)CC3)cc(=O)oc12 returned GRK2 aptamer HTS 0.0, Scp-1 inhibitor 2.2, STEP block -1.7, DNMT1 inh 2.4, LMPTP inh -2.0 and SUMO1 PPI mod -10.1.
CC(=O)c1ccc(-n2nncc2C(C)(C)C)cc1 was read as GRK2 aptamer HTS 1.0, Scp-1 inhibitor -6.3, STEP block -2.9, DNMT1 inh 0.1, LMPTP inh -1.0 and SUMO1 PPI mod -1.6.
Screening COc1ccc(OC)c(NC(=O)Nc2nc(C(N)CCc3ccccc3)cs2)c1 (stereo unspecified) returned STEP block 1.8, DNMT1 inh -7.0, LMPTP inh 1.8 and SUMO1 PPI mod -23.4.
Screening Cc1ccn2c(CNCC3OCCc4ccccc43)c(C(=O)N3CCCCCC3)nc2c1 (stereo unspecified) returned GRK2 aptamer HTS 0.0, Scp-1 inhibitor -3.7, STEP block -1.9, DNMT1 inh -0.1, LMPTP inh -1.0, SUMO1 PPI mod 4.6, GRK2 inh confirm 4.8 and FAM quench CP1 103.2.
For Cc1c(Br)c(O)c(Br)c(O)c1/C=N/n1c(-c2ccccc2)n[nH]c1=S the results were GRK2 aptamer HTS 46.0*, Scp-1 inhibitor 89.7*, STEP block 0.6, DNMT1 inh 1.4, LMPTP inh -0.5, SUMO1 PPI mod 11.3, GRK2 inh confirm -0.5 and FAM quench CP1 99.7.
`COc1ccccc1NC(=O)Cc1csc(NC(=S)Nc2ccccc2)n1` gave GRK2 aptamer HTS 58.0*, Scp-1 inhibitor -3.5, STEP block 2.6, DNMT1 inh -14.6, LMPTP inh 1.2, SUMO1 PPI mod 1.6, GRK2 inh confirm 1.7 and FAM quench CP1 98.8.
For CC(c1ccccc1)C(OC(=O)c1cccc([N+](=O)[O-])c1C(=O)O)c1ccccc1 (stereo unspecified) the results were Scp-1 inhibitor -18.1, STEP block 2.2, DNMT1 inh 1.9, LMPTP inh -3.9 and SUMO1 PPI mod -6.6.
CN(C)CCn1c(=O)n(Cc2ccco2)c(=O)c2c3c(sc21)CCCCC3 was read as GRK2 aptamer HTS 0.0, Scp-1 inhibitor -4.3, STEP block 3.5, DNMT1 inh -2.2, LMPTP inh -0.1 and SUMO1 PPI mod 12.8.
For CCC(C)Oc1nc2ccccc2nc1NS(=O)(=O)c1ccccc1 (stereo unspecified) the results were GRK2 aptamer HTS 82.0*, Scp-1 inhibitor -14.7, STEP block -0.1, DNMT1 inh 3.9, LMPTP inh 0.0, SUMO1 PPI mod -0.8, GRK2 inh confirm 0.3 and FAM quench CP1 100.6.
O=C(NCc1ccccc1)c1ccc(NC(=O)C2CCC2)cc1 was read as Scp-1 inhibitor -0.1, STEP block -2.7, DNMT1 inh 4.8, LMPTP inh -0.7 and SUMO1 PPI mod -0.5.
For C=CCn1c(=O)c(C(=O)Nc2ncccc2C)c(O)c2ccccc21 the results were STEP block 3.3, DNMT1 inh 5.2, LMPTP inh 0.2 and SUMO1 PPI mod 4.3.
`CCN(CC)C(=O)CSc1nc2ccccc2c(=O)n1-c1cccc(OC)c1` gave GRK2 aptamer HTS 0.0, Scp-1 inhibitor -2.2, STEP block -1.1, DNMT1 inh -1.6, LMPTP inh -0.8 and SUMO1 PPI mod 5.3.
For COC(=O)c1ccc(N)c(N=CC2=C(O)CC(C)(C)CC2=O)c1 the results were GRK2 aptamer HTS 1.0, Scp-1 inhibitor -30.4, STEP block -0.2, DNMT1 inh -8.3, LMPTP inh -0.7 and SUMO1 PPI mod -14.5.
`O=C(c1cc(-n2cnnc2)ccc1Cl)N1CCN(c2nc(-c3ccccc3)cs2)CC1` gave GRK2 aptamer HTS 1.0, Scp-1 inhibitor 0.8, STEP block 4.3, DNMT1 inh -3.6, LMPTP inh 1.9 and SUMO1 PPI mod -6.3.
Screening CN1CCN(c2cccc3c2S(=O)(=O)N[C@@H](Cc2ccccc2)CO3)CC1 returned LMPTP inh -2.1 and SUMO1 PPI mod 0.1.
Cc1cc(C)c2c(c1)NC(C(=O)O)C1CC=CC21 (stereo unspecified) was read as GRK2 aptamer HTS 93.0*, Scp-1 inhibitor 72.4*, STEP block 35.5, DNMT1 inh 76.1*, LMPTP inh 43.2, SUMO1 PPI mod 42.4*, GRK2 inh confirm 13.7 and FAM quench CP1 101.4.
O=C(CSc1nnc2ccccn12)NNC(=O)c1ccccc1F was read as GRK2 aptamer HTS 0.0, Scp-1 inhibitor 2.6, STEP block -2.8, DNMT1 inh 0.1, LMPTP inh 0.4 and SUMO1 PPI mod -0.7.
Cc1ccc(S(=O)(=O)N2CCN(C(=O)COC(=O)CCOc3ccccc3)CC2)c(C)c1 was read as GRK2 aptamer HTS 63.0*, Scp-1 inhibitor -2.8, STEP block 2.5, DNMT1 inh 0.6, LMPTP inh 0.6, SUMO1 PPI mod -2.0, GRK2 inh confirm -2.7 and FAM quench CP1 99.9.
`O=C(c1cccs1)N1CCN(Cc2nc3ccccc3c(=O)[nH]2)CC1` gave GRK2 aptamer HTS 5.0, Scp-1 inhibitor 1.6, STEP block 3.1, DNMT1 inh 1.3, LMPTP inh -2.2, SUMO1 PPI mod 1.0, GRK2 confirm 2 -8.8 and FAM quench SP 98.0.
